Key:
[1] = The binding affinity towards N-labeled Erythromycin-resistant ErmAM methylase evaluated by NMR
Procedure, shortened: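 Uniformly 15N-labeled ErmAM, 0.3 mM in H2O/D2O 9:1 with 20 mM BisTris, 10 mM DTT, pH 6.5. Ligand added in perdeuterated DMSO. Sensitivity-enhanced 15N HSQC run at 30 °C with and without ligand, screening at 1.0 mM. KD from chemical shift changes versus ligand concentration, fit to a single-site model by least-squares grid search.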

[2] = target: rRNA adenine N-6-methyltransferase (Bacillus subtilis, UniProt P13956); assay: Inhibitory activity against ErmC methylase
Chain of rRNA adenine N-6-methyltransferase (Bacillus subtilis, UniProt P13956) (P13956 whole entry): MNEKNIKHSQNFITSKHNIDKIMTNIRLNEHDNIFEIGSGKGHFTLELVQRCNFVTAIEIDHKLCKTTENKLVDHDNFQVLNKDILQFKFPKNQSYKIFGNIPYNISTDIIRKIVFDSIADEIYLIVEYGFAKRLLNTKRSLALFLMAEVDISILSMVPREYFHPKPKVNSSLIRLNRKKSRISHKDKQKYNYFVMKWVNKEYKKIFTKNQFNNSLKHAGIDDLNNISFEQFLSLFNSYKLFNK
Procedure, shortened: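 ErmC′ (143 nM) preincubated with compound, in duplicate, 15 min at room temperature in 50 mM Tris pH 7.5, 40 mM KCl, 4 mM MgCl2, 10 mM DTT. Started with 250 nM S-adenosyl-L-[methyl-3H]methionine and 80 nM E. coli rRNA, 2 h room temperature. Stopped with 10% TCA/100 mM KCl, filtered, washed. Precipitated counts taken as percent inhibition versus no-inhibitor wells, and IC50 read from concentration curve.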

[3] = target: T1, rRNA adenine N-6-methyltransferase (Streptococcus pneumoniae, UniProt P21236); assay: Inhibitory activity against ErmAM methylase
T1 sequence (P21236 whole entry): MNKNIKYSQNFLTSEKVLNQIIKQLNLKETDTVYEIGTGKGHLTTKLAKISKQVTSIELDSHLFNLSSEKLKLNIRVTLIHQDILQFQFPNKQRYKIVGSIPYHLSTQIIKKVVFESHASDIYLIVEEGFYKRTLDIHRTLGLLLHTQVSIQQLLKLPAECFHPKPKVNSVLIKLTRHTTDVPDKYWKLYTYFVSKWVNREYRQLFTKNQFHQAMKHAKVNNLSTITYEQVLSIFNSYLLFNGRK
Procedure, shortened: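 Radiometric methyltransferase assay in 50 mM Tris pH 7.5, 100 mM KCl, 4 mM MgCl2, 1 mM DTT with 95 nM ErmAM. Enzyme was preincubated with compound for 15 min at room temperature, in duplicate. Reaction was then started with 250 nM S-adenosyl-L-[methyl-3H]methionine and 80 nM E. coli rRNA and run 2 h at room temperature. It was stopped with 10% TCA/100 mM KCl on ice. TCA-precipitated counts were read after filtration. IC50 was taken from percent inhibition versus control plotted against concentration.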

[4] = The binding affinity towards ErmAM methylase identified by NMR

Kd [1] [µM] | Kd [4] [µM] | SMILES | Ki [2] [µM] | Ki [3] [µM]
1000 |  | CSc1nc(N)nc(N)n1 |  | 
 |  | C[C@@H](Nc1nc(N)nc(N2CCCCC2)n1)c1ccccc1 | > 100 | > 100
 |  | Nc1nc(Nc2ccccc2)nc(N2CCCCC2)n1 | > 100 | > 100
 |  | c1ccc2c(c1)CC(Nc1ncnc(N3CCCCC3)n1)C2 | > 100 | > 75
 |  | COc1ccc2c(c1)CC(Nc1nc(N)nc(N3CCCCC3)n1)C2 (configuration not stated) | 75 | 6
 | 310 | Nc1nc(NC2CCCCC2)nc(-c2ccc(O)cc2)n1 |  | 
 |  | Nc1nc(NC2CCc3ccccc32)nc(N2CCCCC2)n1 (configuration not stated) | > 100 | 75
 |  | Nc1nc(NC2Cc3ccccc3C2)cc(-c2ccc(NCCCc3ccccc3O)cc2)n1 | 12.5 | 7.5
 |  | Nc1nc(NC2Cc3ccc(F)cc3C2)nc(N2CCCCC2)n1 (configuration not stated) | 37 | 3
 |  | Nc1nc(NC2CCCCC2)nc(N2CCCCC2)n1 | > 100 | 75
 |  | Nc1nc(NCCCc2c(O)cc(Cl)cc2Cl)nc(NC2Cc3ccccc3C2)n1 | > 100 | 10
 |  | Nc1nc(NC2Cc3ccccc3C2)nc(C2CCCCC2)n1 | > 100 | 25
 |  | Nc1ccc(-c2nc(N)nc(NC3Cc4ccccc4C3)n2)cc1 | > 50 | 35
 | 5000 | Nc1nc(N)nc(N2CCCCC2)n1 |  | 
 |  | Nc1nc(N2CCCCC2)nc(N2CCCCC2)n1 | > 100 | > 100
 |  | Nc1nc(NC2Cc3ccccc3C2)nc(N2CCC(C(=O)O)CC2)n1 | > 100 | > 100
 |  | Nc1cccc(-c2nc(N)nc(NC3Cc4ccccc4C3)n2)c1 | 10 | 4
 |  | Nc1nc(NC2Cc3ccccc3C2)nc(N2CCCC(CO)C2)n1 (configuration not stated) | > 100 | 12.5
 | 12000 | Nc1nc(N)nc(-c2ccc(O)cc2)n1 |  | 
 |  | Nc1nc(NC2Cc3ccccc3C2)nc(N2CCCCC2)n1 | 75 | 8
 |  | Oc1nc(NC2Cc3ccccc3C2)nc(N2CCCCC2)n1 | > 100 | > 100
 |  | Nc1ccc(-c2cc(NC3Cc4ccccc4C3)nc(N)n2)cc1 | > 100 | 75
 |  | CN(c1nc(N)nc(N2CCCCC2)n1)C1CCCCC1 | > 100 | > 100
 |  | Nc1nc(NC2Cc3ccccc3C2)nc(N2CCC(CO)CC2)n1 | 75 | 9
 |  | CSc1nc(N)nc(NC2Cc3ccccc3C2)n1 | > 100 | 10
 |  | Nc1nc(NC2Cc3ccccc3C2)nc(N2CCC(C(=O)NCCc3c[nH]c4ccccc34)CC2)n1 | 20 | 2
1300 |  | c1cnc2[nH]ccc2c1 |  | 
 |  | Nc1nc(NC2CCCCC2)nc(NC2Cc3ccccc3C2)n1 | > 100 | > 100
 |  | Nc1ncnc2c1ncn2[C@@H]1O[C@H](CSCC[C@H](N)C(=O)O)[C@@H](O)[C@H]1O [S-ADENOSYLHOMOCYSTEINE] |  | 40

— ChEMBL document CHEMBL1132643, “Novel inhibitors of Erm methyltransferases from NMR and parallel synthesis” (J Med Chem, 1999)
